Data on 16 molecules can be found in PMC12423761 (RSC Advances, 2025).

In data set [1] the test system is MCF-7 (human breast adenocarcinoma) cells. As to the kind of experiment: Antiproliferative activity, LDH release assay, MCF-7. The data set is classed as cell-based. The note with it: MCF7, 48 h, read-out: IC50 (μM) ± SD MCF-7. An outline of the steps:
(§1)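 Cells were kept in RPMI-1640 with 10% heat-inactivated FBS and penicillin/streptomycin at 37 °C in 5% CO2. They were seeded at 1 × 10^4 per well, grown 18 h, then exposed to graded concentrations for 48 h, with doxorubicin as positive control. LDH was read in supernatant and in Triton X-100 lysate by kinetic A340 over 1 min, using pH 7.5 phosphate with 4.6 mM pyruvate and 0.4 mg mL−1 NADH. % release = released/total. Three experiments in triplicate; IC50 by probit analysis.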
On the technique in general: LDH in the medium is a marker of cell lysis.

Data set [2] relates to BJ-1 normal human skin fibroblast cells. As to the kind of experiment: Cytotoxicity on normal cells, LDH release assay, BJ-1. The settings on record: for IC50: Homo sapiens, Skin fibroblast, 48 h, read-out: IC50 (μM) ± SD BJ-1; for toxic activity on healthy cells BJ-1: BJ-1 normal cells, LDH assay. Type of data set: cell-based. Put shortly: as §1
Data set [3] relates to HCT-116 (human colorectal carcinoma) cells. As to the kind of experiment: Antiproliferative activity, LDH release assay, HCT-116. Type of data set: cell-based. The note with it: HCT-116, 48 h, read-out: IC50 (μM) ± SD HCT-116. Put shortly:
as §1

The target of data set [4] is epidermal growth factor receptor (EGFR) (Homo sapiens, UniProt P00533). In words: EGFR kinase inhibition assay. The data set is classed as biochemical.
Chain of epidermal growth factor receptor (EGFR) (P00533 25-1210): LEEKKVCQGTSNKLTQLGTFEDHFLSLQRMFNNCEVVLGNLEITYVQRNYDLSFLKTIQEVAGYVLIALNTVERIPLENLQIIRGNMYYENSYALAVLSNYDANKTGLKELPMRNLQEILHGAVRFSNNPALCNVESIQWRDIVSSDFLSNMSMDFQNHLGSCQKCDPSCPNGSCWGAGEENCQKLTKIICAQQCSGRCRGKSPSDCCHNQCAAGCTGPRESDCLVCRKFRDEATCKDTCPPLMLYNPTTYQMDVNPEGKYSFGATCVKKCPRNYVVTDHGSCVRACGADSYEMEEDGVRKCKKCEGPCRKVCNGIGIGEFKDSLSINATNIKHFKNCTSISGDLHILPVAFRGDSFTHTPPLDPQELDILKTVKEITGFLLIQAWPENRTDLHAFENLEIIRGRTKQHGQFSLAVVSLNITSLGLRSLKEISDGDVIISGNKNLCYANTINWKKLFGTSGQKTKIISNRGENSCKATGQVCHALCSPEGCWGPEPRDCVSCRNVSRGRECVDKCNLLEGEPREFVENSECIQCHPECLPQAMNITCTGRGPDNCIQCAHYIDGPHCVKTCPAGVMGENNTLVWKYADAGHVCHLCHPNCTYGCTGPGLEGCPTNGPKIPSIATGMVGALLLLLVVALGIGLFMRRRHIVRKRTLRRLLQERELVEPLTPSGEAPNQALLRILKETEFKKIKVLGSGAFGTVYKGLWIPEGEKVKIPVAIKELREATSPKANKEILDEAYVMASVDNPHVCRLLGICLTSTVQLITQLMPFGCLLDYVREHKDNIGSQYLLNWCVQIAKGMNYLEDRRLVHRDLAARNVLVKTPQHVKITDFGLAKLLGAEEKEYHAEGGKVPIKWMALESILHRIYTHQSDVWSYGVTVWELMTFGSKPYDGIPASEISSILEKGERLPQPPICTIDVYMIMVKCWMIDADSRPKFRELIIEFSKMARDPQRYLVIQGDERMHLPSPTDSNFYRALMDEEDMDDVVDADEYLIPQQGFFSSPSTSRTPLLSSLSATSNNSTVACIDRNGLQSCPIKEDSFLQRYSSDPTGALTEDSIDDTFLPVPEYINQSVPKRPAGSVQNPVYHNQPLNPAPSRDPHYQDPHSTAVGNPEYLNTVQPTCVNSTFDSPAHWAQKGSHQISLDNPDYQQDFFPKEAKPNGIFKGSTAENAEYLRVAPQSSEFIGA
Data set [5] has as its target ERK1 (extracellular signal-regulated kinase 1) (Homo sapiens, UniProt P27361). In words: ERK1 kinase assay. The data set is classed as biochemical.
The test system of data set [6] is MCF-7 cells. In words: Cell-cycle analysis by flow cytometry. The data set is classed as cell-based, human. The settings on record: MCF-7, 48 h; control 10.98%. A general note: In flow cytometry, cells or beads pass a laser one at a time.
The target of data set [7] is histone deacetylase 1 (HDAC1) (Homo sapiens, UniProt Q13547). In words: Fluorogenic HDAC1 inhibition assay. The data set is classed as biochemical.
Chain of histone deacetylase 1 (HDAC1) (Q13547 whole entry): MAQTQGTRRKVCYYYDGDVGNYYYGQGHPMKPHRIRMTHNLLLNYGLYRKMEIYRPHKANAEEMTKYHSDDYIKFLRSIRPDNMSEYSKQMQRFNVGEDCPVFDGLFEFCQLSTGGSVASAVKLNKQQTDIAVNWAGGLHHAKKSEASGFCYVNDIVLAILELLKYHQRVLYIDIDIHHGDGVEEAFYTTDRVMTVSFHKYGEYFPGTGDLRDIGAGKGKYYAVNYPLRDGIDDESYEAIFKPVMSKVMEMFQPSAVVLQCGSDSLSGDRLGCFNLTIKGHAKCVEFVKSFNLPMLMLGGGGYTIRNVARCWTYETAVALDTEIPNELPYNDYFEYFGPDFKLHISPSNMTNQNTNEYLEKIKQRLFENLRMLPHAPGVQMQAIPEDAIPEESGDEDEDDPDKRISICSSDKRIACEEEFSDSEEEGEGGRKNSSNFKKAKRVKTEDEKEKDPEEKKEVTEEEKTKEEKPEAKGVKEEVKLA
Data set [8] relates to Ehrlich ascites carcinoma (EAC) cells. In words: Ehrlich ascites carcinoma. The data set is classed as in vivo, female BALB/c mice. The settings on record: EAC-bearing mice; for total volume of collected ascitic fluid: i.p. 2 mg kg^−1 twice weekly × 2 weeks; for Avg. volume of ascitic fluid (mL) [packed cell volume] / Viable cell count (×10^6 cells per mL) / Cell-growth inhibition (%): i.p. 2 mg kg^−1 × 2 weeks; for Avg. volume of ascitic fluid (mL) [packed cell volume]: EAC control 10.5; for Viable cell count (×10^6 cells per mL): trypan blue, EAC control 33; for Cell-growth inhibition (%): vs EAC control viable cell count. Put shortly: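 Female BALB/c mice (25 ± 3 g) received 1 × 10^6 EAC cells i.p. in 100 μL PBS (>95% trypan-blue viability). On day 3, mice were grouped (n = 8). Dosing was i.p.: test compound 2 mg kg−1 twice weekly × 2 weeks, DMSO vehicle, or doxorubicin 2 mg kg−1 once weekly. Endpoint: ascitic volume measured, fluid spun 1200×g for 10 min, viable cells counted by 0.4% trypan blue on a hemocytometer. Growth inhibition = (control − treated)/control × 100.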

Data set [9] has as its system Ehrlich solid carcinoma (ESC). As to the kind of experiment: Ehrlich solid carcinoma. Type of data set: in vivo, male BALB-c mice. The note with it: intratumoral 2 mg kg^−1, two doses weekly for two weeks.
For data set [10], the system named is MCF-7 cells. In words: Apoptosis assay, Annexin V-FITC/PI flow cytometry. The data set is classed as cell-based, human. The settings on record: MCF-7, 48 h.

Like-named read-outs stand apart in the source and are kept apart here. A value given as a limit tells only on which side of the number the result lay.

Chain of ERK1 (extracellular signal-regulated kinase 1) (P27361 whole entry): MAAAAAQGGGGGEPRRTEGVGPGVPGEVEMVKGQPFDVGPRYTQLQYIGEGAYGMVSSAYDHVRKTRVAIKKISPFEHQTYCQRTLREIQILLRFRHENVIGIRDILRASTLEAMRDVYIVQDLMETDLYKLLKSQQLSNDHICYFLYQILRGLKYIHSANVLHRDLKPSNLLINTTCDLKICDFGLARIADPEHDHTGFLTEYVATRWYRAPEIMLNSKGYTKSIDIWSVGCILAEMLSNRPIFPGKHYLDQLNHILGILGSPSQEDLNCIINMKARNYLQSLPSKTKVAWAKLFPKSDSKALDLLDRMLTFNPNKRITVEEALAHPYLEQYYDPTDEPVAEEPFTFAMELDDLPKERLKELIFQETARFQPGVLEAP

`COc1ccc(N=Nc2sc(=NN=C(C)c3c(O)c4ccccc4oc3=O)[nH]c2C)cc1` [3a, 4-Hydroxy-3-(-1-((-5-(-(4-methoxyphenyl)diazenyl)-4-methylthiazol-2(3H)-ylidene) hydrazono)ethyl)-2H-chromen-2-one]: the IC50 is 3.1 ± 0.1 µM in data set [1], 24.8 ± 2.1 µM in data set [2] and 3.2 ± 0.1 µM in [3].
Take `COc1ccc(N=Nc2sc(=NN=C(C)c3c(O)c4ccccc4oc3=O)n(C)c2C)cc1` [3b, 4-Hydroxy-3-(-1-((-5-(-(4-methoxyphenyl)diazenyl)-3,4-dimethylthiazol-2(3H)-ylidene) hydrazono)ethyl)-2H-chromen-2-one]: the IC50 in [1] amounted to 5 ± 0.2 µM; in [2], 27 ± 2.2 µM; in data set [3], 2.6 ± 0.1 µM.
Consider `CCn1c(C)c(N=Nc2ccc(OC)cc2)sc1=NN=C(C)c1c(O)c2ccccc2oc1=O` [3c, 3-(1-((-3-Ethyl-5-(-(4-methoxyphenyl)diazenyl)-4-methylthiazol-2(3H)-ylidene) hydrazono)ethyl)-4-hydroxy-2H-chromen-2-one], for which the IC50 in [1] came to 2.6 ± 0.1 µM; in data set [2] it was 27 ± 2.1 µM; in data set [3], 3.1 ± 0.1 µM.
In the case of `CC(=NN=c1[nH]c(C)c(N=Nc2ccc([N+](=O)[O-])cc2[N+](=O)[O-])s1)c1c(O)c2ccccc2oc1=O` [3d, 3-(-1-((-5-(-(2,4-Dinitrophenyl)diazenyl)-4-methylthiazol-2(3H)-ylidene)hydrazono)ethyl)-4-hydroxy-2H-chromen-2-one], the figures for the IC50 in data set [1], in data set [2] and in data set [3] were 5.1 ± 0.2 µM, 26.7 ± 2.3 µM and 2.8 ± 0.1 µM, respectively.
For the molecule `CCn1c(C)c(N=Nc2ccc([N+](=O)[O-])cc2[N+](=O)[O-])sc1=NN=C(C)c1c(O)c2ccccc2oc1=O` [3f, 3-(-1-((-5-(-(2,4-Dinitrophenyl)diazenyl)-3-ethyl-4-methylthiazol-2(3H)-ylidene)hydrazono)ethyl)-4-hydroxy-2H-chromen-2-one], the IC50 in data set [1] came out at 2.6 ± 0.1 µM; in [2] it was 25.6 ± 2.5 µM; in data set [3], 2.9 ± 0.2 µM.
Take `CC(=NN=c1[nH]c(C)c(N=Nc2ccc(F)cc2)s1)c1c(O)c2ccccc2oc1=O` [3g, 3-(-1-((-5-(-(4-Fluorophenyl)diazenyl)-4-methylthiazol-2(3H)-ylidene)hydrazono)ethyl)-4-hydroxy-2H-chromen-2-one]: the values for the IC50 in [1], in [2] and in data set [3] were 2.9 ± 0.2 µM, 30.6 ± 3.3 µM and 2.8 ± 0.2 µM, respectively.
Consider `CC(=NN=c1sc(N=Nc2ccc(F)cc2)c(C)n1C)c1c(O)c2ccccc2oc1=O` [3h, 3-(-1-((-5-(-(4-Fluorophenyl)diazenyl)-3,4-dimethylthiazol-2(3H)-ylidene)hydrazono)ethyl)-4-hydroxy-2H-chromen-2-one], for which the IC50 in data set [1] was found to be 2.8 ± 0.2 µM; in [2], 27.5 ± 2.5 µM; in data set [3] it was 3 ± 0.2 µM.
For the molecule `CCn1c(C)c(N=Nc2ccc(F)cc2)sc1=NN=C(C)c1c(O)c2ccccc2oc1=O` [3i, 3-(-1-((-3-Ethyl-5-(-(4-fluorophenyl)diazenyl)-4-methylthiazol-2(3H)-ylidene)hydrazono)ethyl)-4-hydroxy-2H-chromen-2-one], the results for the concentration for half-maximal inhibition (IC50) in [1], in data set [2] and in data set [3] were 3 ± 0.1 µM, 34.3 ± 2.5 µM and 3.1 ± 0.2 µM, respectively.
`CC(=NN=c1[nH]c(C)c(N=Nc2ccc(Cl)cc2)s1)c1c(O)c2ccccc2oc1=O` [3j, 3-(-1-((-5-(-(4-Chlorophenyl)diazenyl)-4-methylthiazol-2(3H)-ylidene)hydrazono)ethyl)-4-hydroxy-2H-chromen-2-one]: the IC50 stood at 3.1 ± 0.2 µM in data set [1], 27 ± 2.3 µM in data set [2] and 12.7 ± 1.2 µM in [3].
`CC(=NN=c1sc(N=Nc2ccc(Cl)cc2)c(C)n1C)c1c(O)c2ccccc2oc1=O` [3k, 3-(-1-((-5-(-(4-Chlorophenyl)diazenyl)-3,4-dimethylthiazol-2(3H)-ylidene)hydrazono)ethyl)-4-hydroxy-2H-chromen-2-one]: the IC50 in data set [1] was found to be 5.4 ± 0.3 µM; in data set [2], 25.8 ± 2.1 µM; in data set [3] it was 11.6 ± 1.1 µM.
In the same order, the values of `CCn1c(C)c(N=Nc2ccc(Cl)cc2)sc1=NN=C(C)c1c(O)c2ccccc2oc1=O` [3l, 3-(-1-((-5-(-(4-Chlorophenyl)diazenyl)-3-ethyl-4-methylthiazol-2(3H)-ylidene)hydrazono)ethyl)-4-hydroxy-2H-chromen-2-one] are 4.8 ± 0.3 µM, 26.2 ± 2.4 µM and 2.8 ± 0.1 µM.
Take `CC(=NN=c1[nH]c(C)c(N=Nc2ccc(Br)cc2)s1)c1c(O)c2ccccc2oc1=O` [3m, 3-(-1-((-5-(-(4-Bromophenyl)diazenyl)-4-methylthiazol-2(3H)-ylidene)hydrazono)ethyl)-4-hydroxy-2H-chromen-2-one]: the IC50 was 0.08 ± 0.003 µM in data set [4]; 0.339 ± 0.013 µM in data set [5]; 1.01 ± 0.034 µM in data set [7]; 12.7 ± 1.1 µM in data set [1]; > 500 µM in [2]; 33.8 ± 3.1 µM in data set [3]. The “cells in the G2/M phase” value in the data set with MCF-7 cells [6] came out at 29.71%. In data set [2], the “toxic activity on healthy cells BJ-1” value is “non-significant toxic activities”. Further, in data set [8], the “total volume of collected ascitic fluid” value is “significant reduction”. Besides, the “Avg. volume of ascitic fluid (mL) [packed cell volume]” value (“Avg. volume of ascitic fluid (mL)” below) in data set [8] stood at 6 mL. Moreover, the “Viable cell count (×10^6 cells per mL)” value in data set [8] is listed as 13 ×10^6 cells per mL. The “Cell-growth inhibition (%)” value in data set [8] was 60.61%. Further, the “tumor volume of Ehrlich solid carcinoma” value in [9] was “reduced to a level comparable to that of the doxorubicin group”. The molecule also yielded a late apoptosis with MCF-7 cells [10] (control 0.14%) of 5.57%. Besides, the early apoptosis in the data set with MCF-7 cells [10] (control 0.61%) amounted to 14.67%. For the same molecule, in the data set with MCF-7 cells [10] (control 2.16%), the necrosis is given as 3.51%.
Molecule `CC(=NN=c1sc(N=Nc2ccc(Br)cc2)c(C)n1C)c1c(O)c2ccccc2oc1=O` [3n, 3-(-1-((-5-(-(4-Bromophenyl)diazenyl)-3,4-dimethylthiazol-2(3H)-ylidene)hydrazono)ethyl)-4-hydroxy-2H-chromen-2-one] came in with an IC50 in data set [4] of 0.35 ± 0.011 µM. Besides, the half-maximal inhibitory concentration (IC50) in data set [7] turned out to be 3.88 ± 0.131 µM. Moreover, the IC50 in data set [1] came out at 12.3 ± 1.2 µM. Besides, in [2], the “toxic activity on healthy cells BJ-1” value is “non-significant toxic activities” and the IC50 is > 500 µM. In [3], the IC50 was 31.8 ± 3.3 µM. Besides, in data set [8], the “total volume of collected ascitic fluid” value is “significant reduction”, the “Avg. volume of ascitic fluid (mL)” value amounted to 8 mL, the “Viable cell count (×10^6 cells per mL)” value is 22 ×10^6 cells per mL and the “Cell-growth inhibition (%)” value was found to be 33.33%. Also, in data set [9], the “tumor volume of Ehrlich solid carcinoma” value is “more significant in the group administered with compound 3m than in the group administered with compound 3n”.
As to `CCn1c(C)c(N=Nc2ccc(Br)cc2)sc1=NN=C(C)c1c(O)c2ccccc2oc1=O` [3o, 3-(-1-((-5-(-(4-Bromophenyl)diazenyl)-3-ethyl-4-methylthiazol-2(3H)-ylidene)hydrazono)ethyl)-4-hydroxy-2H-chromen-2-one], the figures for the IC50 in data set [1], in data set [2] and in data set [3] were 22.9 ± 2.3 µM, > 500 µM and 29.8 ± 2.5 µM, respectively. In data set [2], the “toxic activity on healthy cells BJ-1” value is listed as “non-significant toxic activities”.
Regarding `COc1cccc2c1C(=O)c1c(O)c3c(c(O)c1C2=O)C[C@@](O)(C(=O)CO)C[C@@H]3O[C@H]1C[C@H](N)[C@H](O)[C@H](C)O1` [Doxorubicin, reference compound], the values for the IC50 in [1], in [2] and in data set [3] were 5.6 ± 0.3 µM, 32.1 ± 3.1 µM and 6.5 ± 0.5 µM, respectively. The “Avg. volume of ascitic fluid (mL)” value in data set [8] worked out at 4 mL. The “Viable cell count (×10^6 cells per mL)” value in data set [8] was 9 ×10^6 cells per mL. The “Cell-growth inhibition (%)” value in data set [8] was found to be 72.72%.
Turning to `Cc1cc(Nc2ncc3c(n2)N(C)C(=O)N(c2cc(NC(=O)c4cccc(C(F)(F)F)c4)ccc2C)C3)n(C)n1` [pluripotin, reference compound], the IC50 in data set [5] (read-out: ERK inhibition IC50) is 0.171 ± 0.006 µM.

A word on the IC50: it is the concentration that gives 50% inhibition.
